Consider 38 sequences from the array DNA melting data of Ke et al. (doi:10.1101/2024.01.08.574731).

A short description of data set [1]: folding enthalpy; higher = less favourable; fluorescence melt of hairpins on a sequencing array, two-state fit. The settings on record: sodium 0.088 M. In short, it runs like this: (§1)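 With Cy3 and quencher oligos annealed, library hairpins on a sequenced MiSeq flow cell were imaged for Cy3 fluorescence in 50 mM Na-HEPES pH 8.0, 25 mM NaCl, in 2.5 °C steps up to 60 °C. Melting temperature and folding enthalpy were derived from bootstrapped two-state fits of signals normalised to pre-quench Cy3 and to control constructs. Four replicates were combined by inverse variance, with fitted temperatures raised by 9.35 °C to match UV melts.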

The nature of data set [2]: melting temperature; fluorescence melt of hairpins on a sequencing array, two-state fit, raised by 9.35 °C to match UV melts. The settings on record: sodium 0.088 M. Summed up: as §1

For the sequence GATCTGTCTACAGATC ((((((....)))))), in data set [1], the folding enthalpy is -47.5 kcal/mol. The Tm in data set [2] came out at 54.9 °C.
For the sequence GATCTGTGAACAGATC ((((((....)))))), the folding enthalpy in data set [1] was -43 kcal/mol. Further, in data set [2], the Tm was 52.9 °C.
GATCTGTGACAGATC ((((((...)))))): in data set [1], the folding enthalpy is -31.5 kcal/mol. Further, the Tm in data set [2] is 48.8 °C.
For GATCTGTGTCAGATC ((((((...)))))), the folding enthalpy in data set [1] was -34.1 kcal/mol. Moreover, in data set [2], the Tm amounted to 50.6 °C.
For the sequence GATCTGTTGCAGATC ((((((...)))))), the folding enthalpy in data set [1] was -36.5 kcal/mol. The Tm in data set [2] amounted to 48.7 °C.
For the sequence GATCTGTTGTCAGATC ((((((....)))))), in data set [1], the folding enthalpy was -37.1 kcal/mol. Besides, the Tm in data set [2] was determined as 50.9 °C.
On to GATCTGTTTTCAGATC ((((((....)))))), for which, in data set [1], the folding enthalpy is -49.9 kcal/mol. Moreover, the Tm in data set [2] was 51.4 °C.
Regarding GATCTTAAATAAGATC ((((((....)))))), in data set [1], the folding enthalpy is -31.9 kcal/mol. Moreover, in data set [2], the Tm turned out to be 38.5 °C.
Consider GATCTTAACAAGATC ((((((...)))))), for which, in data set [1], the folding enthalpy is -31.9 kcal/mol. For the same sequence, the Tm in data set [2] was 45.6 °C.
The matching figures for GATCTTAAGAAAGATC ((((((....)))))): -22.1 kcal/mol and 36 °C.
Turning to GATCTTAAGAAGATC ((((((...)))))), the folding enthalpy in data set [1] was -25.5 kcal/mol. In addition, in data set [2], the Tm came to 40.5 °C.
On to GATCTTACAAAAGATC ((((((....)))))), for which, in data set [1], the folding enthalpy was -26.4 kcal/mol. Besides, the Tm in data set [2] was 39.6 °C.
With GATCTTACAAAGATC ((((((...)))))), the folding enthalpy in data set [1] is -32.2 kcal/mol. In addition, the Tm in data set [2] came to 44.4 °C.
Turning to GATCTTACGTAAGATC ((((((....)))))), the folding enthalpy in data set [1] was -63 kcal/mol. The Tm in data set [2] stood at 48.3 °C.
Take GATCTTACTAAAGATC ((((((....)))))): the folding enthalpy in data set [1] is -33 kcal/mol. For the same sequence, the Tm in data set [2] came to 43 °C.
For GATCTTAGAAAGATC ((((((...)))))), the folding enthalpy in data set [1] is -31.3 kcal/mol. Further, in data set [2], the Tm turned out to be 41.5 °C.
Regarding GATCTTAGAGAAGATC ((((((....)))))), the folding enthalpy in data set [1] is -21.1 kcal/mol. In addition, the Tm in data set [2] was 37.7 °C.
GATCTTAGCAAGATC ((((((...)))))): in data set [1], the folding enthalpy is -31.9 kcal/mol. The Tm in data set [2] is 46.2 °C.
As for GATCTTAGCGAAGATC ((((((....)))))), in data set [1], the folding enthalpy was -31.2 kcal/mol. The Tm in data set [2] is 43.4 °C.
Turning to GATCTTAGGGAAGATC ((((((....)))))), the folding enthalpy in data set [1] is -26.3 kcal/mol. The Tm in data set [2] turned out to be 41.5 °C.
Regarding GATCTTATAAAAGATC ((((((....)))))), in data set [1], the folding enthalpy was -25.5 kcal/mol. Moreover, the Tm in data set [2] turned out to be 40 °C.
The matching figures for GATCTTATGTAAGATC ((((((....)))))): -36.6 kcal/mol and 45.2 °C.
Consider GATCTTATTGAAGATC ((((((....)))))), for which the folding enthalpy in data set [1] is -31.5 kcal/mol. Also, in data set [2], the Tm was determined as 41.8 °C.
On to GATCTTCAAAAAGATC ((((((....)))))), for which the folding enthalpy in data set [1] was -27.3 kcal/mol. The Tm in data set [2] is 40.4 °C.
Consider GATCTTCAAAAGATC ((((((...)))))), for which the folding enthalpy in data set [1] is -19.2 kcal/mol. The Tm in data set [2] turned out to be 41 °C.
The matching figures for GATCTTCACCAAGATC ((((((....)))))): -35.5 kcal/mol and 41.9 °C.
In the same order, the values of GATCTTCATAAAGATC ((((((....)))))) are -35.6 kcal/mol and 43.5 °C.
In the same order, the values of GATCTTCCGAAAGATC ((((((....)))))) are -29.7 kcal/mol and 43.2 °C.
Regarding GATCTTCCGCAAGATC ((((((....)))))), the folding enthalpy in data set [1] was -35.4 kcal/mol. Further, the Tm in data set [2] turned out to be 42.5 °C.
In the same order, the values of GATCTTCCGTAAGATC ((((((....)))))) are -29.8 kcal/mol and 43.8 °C.
The matching figures for GATCTTCCTCAAGATC ((((((....)))))): -30.1 kcal/mol and 42 °C.
As to GATCTTCGAAAAGATC ((((((....)))))), the folding enthalpy in data set [1] was -24.9 kcal/mol. For the same sequence, the Tm in data set [2] is 40.5 °C.
For the sequence GATCTTCGCAAAGATC ((((((....)))))), the folding enthalpy in data set [1] is -28.3 kcal/mol. In addition, in data set [2], the Tm came out at 45.5 °C.
In the case of GATCTTCGCAAGATC ((((((...)))))), the folding enthalpy in data set [1] is -33.7 kcal/mol. The Tm in data set [2] was 45.4 °C.
With GATCTTCGTAAAGATC ((((((....)))))), the folding enthalpy in data set [1] was -40.8 kcal/mol. In data set [2], the Tm was found to be 44.9 °C.
In the same order, the values of GATCTTCTAGAAGATC ((((((....)))))) are -40.9 kcal/mol and 49.6 °C.
The matching figures for GATCTTCTGAAAGATC ((((((....)))))): -25.4 kcal/mol and 42.1 °C.
Turning to GATCTTCTGCAAGATC ((((((....)))))), in data set [1], the folding enthalpy is -22 kcal/mol. For the same sequence, the Tm in data set [2] was 42.9 °C.
